Compound activity from PubChem.
IMP-1 inh-1: IMP-1 metallo-beta-lactamase inhibitors, primary screen, biochemical, epi-absorbance readout, Pseudomonas aeruginosa enzyme | inhibition, % at 5.6 µM | purified IMP-1, nitrocefin hydrolysis, epi-absorbance fluorescence | AID 1556, 2009 | 0.45% of 290,000 active;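 active = inhibition above the mean plus 3 SD of all compounds in the same screening run, cut at about 4.5% in these data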;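 also: 0% = IMP-1 with DMSO and 100% = DMSO wells lacking enzyme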
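System: purified IMP-1 / Input: IMP-1 dispensed at 0.2 nM / Medium: 50 mM HEPES pH 7.1, 50 µM ZnSO4, 0.05% Brij 35 / Timing: 15 min enzyme–compound preincubation, then 25 min nitrocefin reaction, 25 °C / Technique: plate fluorescence quenching by hydrolysis product, ex 480/em 530 nm / Repeats: singlicate testing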
DNA FID counter: compounds displacing fluorescent DNA intercalator, primary screen, artefact control for HCV NS3 helicase inhibitor project, biochemical, FID fluorescence | DNA fluorescent intercalator displacement | inhibition, % at 7.9 µM | 0.17% of 290,000 active; in the data active = inhibition above about 37%;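 also: 0% = vehicle and 100% = reference compound; higher means more ethidium bromide displaced from hairpin DNA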
HCV core dimer: inhibitors of HCV core protein dimerization, primary screen, biochemical, TR-FRET, high-throughput; TR-FRET GST/Flag-core106 dimerization, 1536-well; inhibition, % at 5 µM; 0.33% of 300,000 active;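 active = inhibition above the mean of all tested compounds plus 3 SD, set per screening campaign, cut at about 45% in these data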
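Assay system: GST-tagged and Flag-tagged HCV core protein residues 1-106 / Times: compound-protein-antibody incubation 4 h at 22.5 °C / Signal: time-resolved FRET, ex 340 nm, em 617 and 671 nm / Evaluation: % inhibition based on acceptor/donor emission ratio / Benchmarks: wells lacking GST-core106 and wells with excess unlabelled core106 / Repeats: singlicate, one well per compound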
VIM-2 inh: VIM-2 metallo-beta-lactamase inhibitors, primary screen, biochemical, epi-absorbance readout, Pseudomonas aeruginosa enzyme | purified VIM-2, nitrocefin hydrolysis, epi-absorbance fluorescence | inhibition, % at 5.6 µM | 0.89% of 290,000 active;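 active = inhibition above the mean of all tested compounds plus 3 SD, cutoff set per screening run, cut at about 7.5% in these data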;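 also: red hydrolysis product quenches plate fluorescence so inhibitors raise well fluorescence; 0% = enzyme with DMSO and 100% = DMSO without enzyme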
IMP-1 inh-2: IMP-1 metallo-beta-lactamase inhibitors, confirmation, selectivity assay for selective VIM-2 inhibitor project, biochemical, epi-absorbance readout, triplicate; shares compounds with VIM-2 inh; purified IMP-1, nitrocefin hydrolysis, epi-absorbance fluorescence; inhibition, % at 5.6 µM; 1,300 tested, under 10 active; AID 1856, 2009; call rule not given here;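 also: 0% = enzyme with vehicle and 100% = vehicle without enzyme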
VIM-2 FRET ctr: VIM-2 inhibitors in FRET format, confirmation, artefact control for selective VIM-2 inhibitor project, biochemical, epi-absorbance artifact exclusion; shares compounds with VIM-2 inh; purified VIM-2, CCF2 FRET substrate hydrolysis; inhibition, % at 5.6 µM; 23% of 1,300 active; AID 1857, 2009;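 active = inhibition above the mean of all tested compounds plus 3 SD, cut at about 19% in these data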;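 also: 0% = VIM-2 plus DMSO and 100% = no enzyme wells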
TEM-1 inh: TEM-1 serine beta-lactamase inhibitors, counter-screen for VIM-2 inhibitor project, biochemical, epi-absorbance, HTS. shares compounds with VIM-2 inh. Purified TEM-1, nitrocefin hydrolysis, epi-absorbance fluorescence. inhibition, % at 5.6 µM. 3% of 1,300 active. AID 1866, 2009;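 active = inhibition above that campaign's mean inhibition plus 3 SD, cut at about 0.46% in these data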;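 also: 0% = TEM-1 with DMSO and 100% = TEM-1 with 100 µM potassium clavulanate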
Target sequence (P62593 whole entry, looked up): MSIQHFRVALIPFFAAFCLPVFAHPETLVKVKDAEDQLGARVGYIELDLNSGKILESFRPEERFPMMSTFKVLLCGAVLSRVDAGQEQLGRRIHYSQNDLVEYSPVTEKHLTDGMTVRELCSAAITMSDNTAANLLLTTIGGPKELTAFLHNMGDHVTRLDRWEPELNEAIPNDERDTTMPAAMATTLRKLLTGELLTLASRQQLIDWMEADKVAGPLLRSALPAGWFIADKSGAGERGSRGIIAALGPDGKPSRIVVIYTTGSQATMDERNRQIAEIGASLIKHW
VIM-2 confirm 2: VIM-2 metallo-beta-lactamase inhibitors, confirmation, biochemical, epi-absorbance, hits shared with IMP-1 screen; purified VIM-2, nitrocefin hydrolysis; inhibition, % at 5.6 µM; AID 2187, 2009; shares compounds with VIM-2 inh; 96% of 1,300 active;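 active = inhibition of the VIM-2 beta-lactamase enzyme above about 11% from the earlier first-round screen, limit read from the data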;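 also: 0% = VIM-2 with DMSO and 100% = buffer wells without enzyme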
* marks the source's active call; other numbers are inactive results; . = no result shown. Shown are actives, neighbours in structure and some others; about 1.6% of the full set was active somewhere.

SMILES	IMP-1 inh-1	DNA FID counter	HCV core dimer	VIM-2 inh	IMP-1 inh-2	VIM-2 FRET ctr	TEM-1 inh	VIM-2 confirm 2
O=c1c(-c2n[nH]c(=S)n2-c2ccccc2)cccn1Cc1cccc(Cl)c1	-4	-27	8	25*	-3	48*	-9	31*
COc1ccc(-c2cc(C(F)(F)F)n3nc(C(=O)NCCCn4ccnc4)cc3n2)cc1	-3	4	1	29*	-2	-13	-6	48*
COc1cc2nc(NCCCN3CCN(C)CC3)n3nc(-c4ccccc4)nc3c2cc1OC	-4	30	-4	28*	-3	0	-6	48*
N#CC1=C(N)N(c2ncn[nH]2)C2=C(C(=O)CCC2)C1c1ccc(F)cc1 (configuration not stated)	0	-6	-3	0	.	.	.	.
Cc1cc(C)n(-c2ccc([N+](=O)[O-])cc2-c2nn[nH]n2)n1	-2	-6	-3	26*	-3	53*	-5	33*
Cc1ccc(NC(=O)CCN2C(=O)c3cccc([N+](=O)[O-])c3C2=O)c(Br)c1	2	-2	2	0	.	.	.	.
O=C(Nc1ccc(Br)cc1)c1ccccc1Br	-2	-3	1	2	.	.	.	.
CCOC(=O)C1CCN(C(=O)CN2C(=O)c3ccccc3S2(=O)=O)CC1	.	.	1	.	.	.	.	.
Cn1c(=O)c2sccc2n2c(CCCC(=O)N3CCN(c4ccccn4)CC3)nnc12	-4	-28	-1	13*	-3	-1	-6	20*
CC(C)C(CCNC1CCN(C)CC1)c1ccc(Cl)cc1 (configuration not stated)	-3	25	0	-1	.	.	.	.
CCN1CCN(c2ncc(C(=O)Nc3ccccc3C(=O)OC)c3ccccc23)CC1	-2	6	2	18*	-4	3	-6	30*
Cn1c(N)c(C(=O)COC(=O)c2cccnc2Cl)c(=O)n(C)c1=O	-2	-3	-2	4	.	.	.	.
Cc1cc(OCC(=O)NCc2cccnc2)c2c(C)c(C)c(=O)oc2c1	-4	-28	0	22*	-3	-2	-7	31*
Cc1ccc(CO/N=C/C2=C(Cl)c3ccccc3CC2)cc1	-3	-3	1	-2	.	.	.	.
O=C(C1CCCC1)N1CCN(S(=O)(=O)c2cccc(Cl)c2Cl)CC1	-1	-21	4	2	.	.	.	.
COc1ccc(/C=C2\CCCc3c2nc2ccccc2c3C(=O)OCC(=O)c2c(N)n(C)c(=O)n(C)c2=O)cc1	0	-20	13	14*	-3	3	-6	6
CCn1cc(C(=O)OCC(=O)c2cc(C)n(-c3ccccc3F)c2C)c(=O)c2ccc(C)nc21	-2	-32	24	-4	.	.	.	.
Cc1cc(=O)oc2cc(OC(C)C(=O)NC3CCN(Cc4ccccc4)CC3)ccc12 (configuration not stated)	-2	15	-4	0	.	.	.	.
CCOC(=O)C1CCN(C(=O)CN(C)S(=O)(=O)c2ccc3c(c2)c(=O)n(C)c(=O)n3C)CC1	-1	-27	11	-1	.	.	.	.
Cc1ccc2c(CSc3nnc(N)s3)cc(=O)oc2c1	-3	-4	19	-2	.	.	.	.
Oc1cccc(/C=N/Nc2nn3cnnc3c3ccccc23)c1	-4	-11	0	16*	-4	0	-5	37*
O=c1[nH]nc(-c2ccc(NCCCO)c([N+](=O)[O-])c2)c2ccccc12	-1	-9	0	24*	-2	3	-2	34*
CN(C)c1ccc(NC(=O)C[n+]2ccccc2)cc1	-3	3	0	0	.	.	.	.
CC(/C=N/NC(=S)Nc1cccc(S(=O)(=O)N(C)C)c1)c1ccccc1 (configuration not stated)	-4	-6	1	46*	-2	67*	-3	52*
COc1ccc(CCNC(=O)c2nc3ncccn3n2)cc1OC	-4	-2	-2	-2	.	.	.	.
SMILES	IMP-1 inh-1	DNA FID counter	HCV core dimer	VIM-2 inh	IMP-1 inh-2	VIM-2 FRET ctr	TEM-1 inh	VIM-2 confirm 2
Cc1ccc(/C=C2\C(=O)NC(=O)N2C)o1	-3	-9	-20	-2	.	.	.	.
c1ccc2c(c1)CCN2CCN1CCc2ccccc21	0	0	-2	-1	.	.	.	.
COc1ccccc1-c1n[nH]c(=S)n1Cc1ccccc1	-2	-16	1	25*	-3	52*	-9	34*
Fc1ccc(-[n+]2nc(Nc3ccccc3)sc2-c2c3ccccc3cc3ccccc23)cc1	-3	28	-4	-3	.	.	.	.
CCC(C)(C)NC(=O)CC(c1ccc(OC)cc1)n1cccc1 (configuration not stated)	-2	-8	-3	-2	.	.	.	.
CC(/C=N\NC(=O)c1ccc(C)nc1)=C\c1ccccc1	-2	-2	-7	-1	.	.	.	.
Cc1ccnc(N2CCN(c3cc(C)c(C#N)c4nc5ccccc5n34)CC2)c1	-3	1	3	-1	.	.	.	.
Clc1ccc(CSc2nnc([C@@H]3CCCN3)o2)cc1Cl	-2	5	1	1	.	.	.	.
CCN1CCN(Cc2ccc(NC(=O)c3ccc(C)c(NC(=O)c4ccno4)c3)cc2C(F)(F)F)CC1	.	.	-11	.	.	.	.	.
COc1ccccc1-n1c(-c2ccccc2)n[nH]c1=S	-4	-14	0	15*	-2	46*	-7	26*
CCCN1CCN(C(=O)CCn2c(=O)c3cccn3c3cccnc32)CC1	0	0	1	13*	-4	-3	-6	24*
Cc1sc2ncnc(NCCCn3ccnc3)c2c1C	-3	0	-4	21*	-4	-4	-7	34*
COc1cc(C(=O)N2CCN(C/C=C/c3ccccc3)CC2)cc(OC)c1OC	-1	-24	0	1	.	.	.	.
O=C(CCN1C(=O)/C(=C/c2ccccc2F)SC1=S)NCCCn1ccnc1	-1	8	0	37*	-2	44*	-8	41*
Cc1cc(NCCCN2CCOCC2)n2c(nc3ccccc32)c1C#N	-1	13	-1	40*	-2	-9	-5	57*
Cc1nc(C)c(/C(O)=C/c2nc3ccccc3oc2=O)s1	-4	-4	-3	19*	-2	11	-6	2
CC1CCCN(c2c3c(nc4ccccc24)CCCC3)C1 (configuration not stated)	0	-5	6	13*	-3	2	-5	21*
O=C(CCl)Nc1cccc(-c2cnc3ccccc3n2)c1	0	1	11	1	.	.	.	.
CC(O)[C@H]1CNC(=O)C(=O)N1CCC12CC3CC(CC(C3)C1)C2 (some centres not stated)	.	.	-11	.	.	.	.	.
